Screening results deposited in PubChem BioAssay by several laboratories.
Most compounds without a hit are left out; they make up all but 2.4% or so of the library.
TPT1 inhibitor – inhibitors of Candida albicans tRNA 2'-phosphotransferase TPT1 | recombinant caTPT1, FP RNA substrate dephosphorylation | inhibition, % at 5 µM | hit rate 0.81% among 300,000;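 active = inhibition above the mean of all tested compounds plus 3 SD, set per screening campaign, cut at about 24% in these data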;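 note: plate controls were DMSO alone for no effect and ferristatin control at 100 nM for full effect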
Neddyl block – blocks human cullin neddylation | P61081+Q13564 | TR-FRET cullin neddylation, biochemical | inhibition, % at 25 µM | hit rate 0.58% among 360,000 | AID 651699; in the data active = inhibition above about 36%
HNF4A DNA FP – change in binding of human HNF4 alpha to DNA; HNF4a-FITC DNA binding, fluorescence polarization, 1 h; activity change, % at 10 µM; hit rate 0.3% among 360,000; AID 1224865; in the data active = activity change above about 30%, passing the limit was not always enough
CSN inh – blocks human CSN-mediated cullin deneddylation. inhibition, % at 12.5 µM. Purified CSN, SCF-Nedd8-OG deneddylation, fluorescence polarization. Q92905. hit rate 0.38% among 360,000. AID 651999;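 active = pattern-corrected inhibition above about 35%, with an unprinted fluorescence ratio check between 0.5 and 1.5, limit read from the data, passing the limit was not always enough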;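 note: 0% = enzyme with substrate and 100% = substrate without enzyme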
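Material: human Csn5 produced in HEK293T cells; Input: enzyme 0.24 nM; Reagent: SCFSkp2-Nedd8OG substrate at 10 nM final; Dosing: 12.5 µM compound; Incubation: 90 min reaction at room temperature; Detection: fluorescence polarization of the substrate; Evaluation: % inhibition of substrate cleavage by Csn5; Control set: substrate-only high control, full reaction low control.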
Rin1 Abl inh – inhibitors of human Rin1-Abl protein interaction; inhibition, % at 7.35 µM; hit rate 0.4% among 360,000; AID 588664; P00519+Q13671; TR-FRET Rin1/Abl binding, biochemical; in the data active = inhibition above about 5%, passing the limit was not always enough
Rpn11 block – blocks the human proteasome subunit Rpn11; human 26S proteasome, Ub4-pepOG fluorescence polarization; 20S core pre-blocked with epoxomicin; inhibition, % at 20 µM; hit rate 0.59% among 360,000; AID 588493;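 active = inhibition at 20 µM, scaled to each plate's controls, above about 33%, limit read from the data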
CSN5 deneddyl – Csn5 (human) deneddylation inhibition, single-concentration validation; shares compounds with CSN inh; Csn5 deneddylation of SCF-Nedd8OG, fluorescence polarization, 90 min; inhibition, % at 16.6 µM; hit rate 62% among 540; in the data active = inhibition above about 50%;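 note: 0% = DMSO with enzyme and 100% = no enzyme wells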
MMP-2 counter – MMP-2 (human) inhibition, counter-screen for CSN hits. recombinant MMP-2, FRET substrate fluorescence, 60 min. shares compounds with CSN inh. hit rate 33% among 540. inhibition, % at 16.6 µM;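 active = corrected plate-normalized z-score of 5 or more, or -5 or less, or inhibition of 15% or more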;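 note: plate controls were DMSO wells with enzyme for no effect and buffer wells lacking MMP-2 for full effect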
Thrombin counter – blocks bovine thrombin in a CSN deneddylation counter-screen; shares compounds with CSN inh; bovine thrombin cleavage of Ub4-pepOG, fluorescence polarization; inhibition, % at 16.6 µM; hit rate 49% among 540; AID 720656;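 active = inhibition at or above a set limit, with a fluorescence interference ratio between 0.5 and a set maximum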
Target sequence (P00735 whole entry, looked up): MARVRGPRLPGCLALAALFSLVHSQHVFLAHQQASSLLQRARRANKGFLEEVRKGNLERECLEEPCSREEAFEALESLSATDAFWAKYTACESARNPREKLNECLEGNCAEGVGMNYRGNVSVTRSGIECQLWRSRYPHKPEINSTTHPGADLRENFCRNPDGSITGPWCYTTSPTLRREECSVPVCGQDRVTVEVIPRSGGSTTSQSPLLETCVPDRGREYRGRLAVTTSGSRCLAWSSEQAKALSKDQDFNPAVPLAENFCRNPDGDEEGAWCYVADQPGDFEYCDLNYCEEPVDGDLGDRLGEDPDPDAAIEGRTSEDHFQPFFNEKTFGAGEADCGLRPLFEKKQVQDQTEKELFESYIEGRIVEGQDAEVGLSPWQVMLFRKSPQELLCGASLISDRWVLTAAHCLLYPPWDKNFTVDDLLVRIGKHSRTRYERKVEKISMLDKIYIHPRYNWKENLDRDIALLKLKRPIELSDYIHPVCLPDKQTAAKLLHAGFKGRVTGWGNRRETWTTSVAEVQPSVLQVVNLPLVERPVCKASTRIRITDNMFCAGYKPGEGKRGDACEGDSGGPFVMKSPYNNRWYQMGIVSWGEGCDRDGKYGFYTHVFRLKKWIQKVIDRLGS
The depositor's hits bear a star; . = no result given; ! = repeats disagree.

SMILES	TPT1 inhibitor	Neddyl block	HNF4A DNA FP	CSN inh	Rin1 Abl inh	Rpn11 block	CSN5 deneddyl	MMP-2 counter	Thrombin counter
COc1ccccc1/C=c1\sc2nc(-c3ccco3)nn2c1=O	13.1	9.3	-12.9	38.0*	0.9	14.7	86.3*	4.0	5.6
O=c1[nH]c(=O)c2nc(-c3ccc(Cl)cc3)cnc2[nH]1	-2.3	38.1	1.5	-9.0	0.8	0.7	.	.	.
CCN(CC)S(=O)(=O)c1cccc(C(=O)N/N=C(\C)c2cccs2)c1	1.6	-5.6	4.5	-8.7	1.1	-7.6	.	.	.
O=C(Nc1ccccc1)N1CCCC(CNS(=O)(=O)Cc2ccccc2)C1 (stereo not drawn)	1.1	-0.3	2.6	2.1	0.4	-1.5	.	.	.
C=CCOc1ccc(Br)cc1/C=C1/SC(=Nc2ccc(C(=O)O)cc2)NC1=O	.	1.2	-2.5	35.7*	-1.3	6.8	97.3*	6.8	4.2
O=c1[nH]c2ccccc2nc1/C=C/c1ccc(O)cc1	.	20.0	36.4*	6.1	-3.3	.	.	.	.
O=c1c2ccccc2cnn1Cc1n[nH]c(=S)n1-c1ccccc1	1.3	1.3	-0.8	1.0	0.4	0.6	.	.	.
Cc1ccnc(NS(=O)(=O)c2ccc(NC(=O)Cc3c(F)cccc3Cl)cc2)n1	1.3	0.8	48.3*	-0.1	0.2	-4.1	.	.	.
O=C1NC(=S)S/C1=C/c1ccc(OC(=O)c2ccco2)cc1	16.8	-42.1	43.9*	40.9*	-0.5	.	69.1*	19.2*	36.4*
CCOC(=O)/C(=C/c1ccc(N2CCC(c3ccccc3)=N2)cc1)C(C)=O	.	35.3	29.2	39.6*	0.7	.	189.3*	-71.1*	-31.7
O=C(NCc1ccccc1C(F)(F)F)c1cccc2c1C(=O)c1ccc(N3CCC(N4CCCCC4)CC3)cc1S2(=O)=O	.	-32.1	79.3	142.6*	-11.6	.	-46.2	-45.3*	45.7*
COc1ccc(C(=O)N2CCNC(=O)C2CC(=O)Nc2cc(Cl)ccc2OC)cc1 (stereo not drawn)	-3.5	-1.9	-0.5	6.4	0.4	6.1	.	.	.
C#CCOCCOCCOCCNc1nc(N2CCN(C(=O)CCCCCCCCCCNC(=O)[C@H](CCCCN)n3cc(C)nn3)CC2)nc(N2CCN(C(=O)CCCCCCCCCCNC(=O)[C@@H]([C@H](C)O)n3cc(C)nn3)CC2)n1	-3.0	-18.9	-0.8	-2.3	5.9	1.6	.	.	.
CN(C)c1cccc(C(=O)n2cc(C(=O)c3cc(F)ccc3O)cn2)c1	-1.8	.	-0.2	3.6	-0.1	2.4	.	.	.
O=C(O)c1ccc2c(c1)[C@@H]1C=CC[C@@H]1[C@H](c1ccccn1)N2	-2.5	-10.8	-54.8	26.8	21.0*	-53.5	.	.	.
CC(=O)N(Cc1nc2sc(C)c(C)c2c(=O)[nH]1)C1CCCC1	3.8	0.7	-0.5	-10.0	4.1	-6.7	.	.	.
COc1ccc(C2C=CC(=O)CC2)c(OC)c1 (stereo not drawn)	.	9.5	2.4	-0.5	.	.	.	.	.
CCOc1ccccc1CNCCNCC(C)O (stereo not drawn)	-3.1	-10.6	-0.8	-0.6	0.8	-1.0	.	.	.
c1ccc(CSc2ccc(-c3cccnc3)nn2)cc1	8.5	-17.6	5.8	9.8	-1.0	4.7	.	.	.
O=C(NCc1cccnc1)/C(=C/c1ccc(-c2cccc(Cl)c2)o1)S(=O)(=O)c1ccccc1	-2.5	-2.3	1.2	-0.1	-1.8	-3.2	.	.	.
CSc1ccc(C2C(C#N)=C(N)Oc3c2ccc(=O)c2c(C)oc(C)c32)cc1 (stereo not drawn)	39.8*	-0.9	31.2	49.0*	1.6	.	95.3*	3.7	14.5
CN(C)c1nc(N(C)C)c2cnn(C)c2n1	.	1.4	-0.8	-7.2	-1.3	2.6	.	.	.
CCCC[C@@H]1Cc2[nH][nH]c(=O)c2[C@H](c2cccc3ccccc23)O1	.	-3.2	-1.9	-6.6	.	.	.	.	.
O=C1C(=O)c2ccc(-c3ccccc3)cc2-c2ccccc21	2.1	-95.0	1.3	56.9*	-1.8	-2.0	49.7	6.6	-16.6
Cc1ccc(S(=O)(=O)Nc2cccc(-n3cnnn3)c2)cc1C	0.3	0.6	-2.5	0.5	1.6	2.6	.	.	.
COc1ccc(CC(=O)N2CCN(C(=O)Cc3ccc(OC)cc3)CC2)cc1	1.6	2.7	-2.9	-0.5	1.8	-4.0	.	.	.
